The source of these data is ChEMBL document CHEMBL1143665, “Novel acyclic enediynes inhibit Cyclin A and Cdc25C expression and induce apoptosis phenomenon to show potent antitumor proliferation” (2007).

SMILES strings stand for the structures. Active and inactive are the calls of the source. The calls are words filed in the database; no cut-off is given here.

Assay [1] relates to SF-295. Description: Cytotoxicity against human SF295 cells. Type of assay: functional.
The subject of assay [2] is K562. The experiment in a line: Cytotoxicity against human K562 cells. Type of assay: functional.
Assay [3] concerns DU-145. Description: Cytotoxicity against human DU145 cells. Type of assay: functional.
Assay [4] relates to HCT-15. The experiment in a line: Cytotoxicity against human HCT15 cells. Type of assay: functional.
For assay [5], the system named is LOX IMVI. The experiment in a line: Cytotoxicity against human LOX IMVI cells. Type of assay: functional.
The test system of assay [6] is OVCAR-3. The experiment in a line: Cytotoxicity against human OVCAR-3 cells. In kind it is functional.
Assay [7] has as its system MDA-MB-435. The experiment in a line: Cytotoxicity against human MDA-MB-435 cells. Type of assay: functional.
For assay [8], the system named is K562. The experiment in a line: Cell cycle arrest in human K562 cells by accumulation at G0/G1 phase cell at 50 uM after 24 hrs relative to control. In kind it is functional. In short, it runs like this: (§1)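 K-562 cells (RPMI 1640, 10% fetal calf serum, 37 °C, 5% CO2) exposed 24 h, pelleted, fixed in ice-cold 70% ethanol 30 min, RNase A (1 mg/ml) 37 °C 30 min, propidium iodide stain 30 min at room temperature in the dark; DNA content of 10,000 events by flow cytometry; phase and sub-G1 percentages compared with untreated control.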

The test system of assay [9] is K562. Description: Cell cycle arrest in human K562 cells by accumulation at S phase cell at 50 uM after 24 hrs relative to control. Type of assay: functional. In short, it runs like this:
as §1

Assay [10] relates to K562. Description: Cell cycle arrest in human K562 cells by accumulation at G2/M phase cell at 50 uM after 24 hrs relative to control. In kind it is functional. In short, it runs like this:
as §1

Assay [11] deals with K562. Description: Induction of apoptosis in human K562 cells assessed as accumulation at subG1 phase at 50 uM after 24 hrs relative to control. In kind it is functional. In short, it runs like this: as §1
In assay [12] the test system is M14. Description: Cytotoxicity against human M14 cells. In kind it is functional.
Assay [13] concerns SK-OV-3. The experiment in a line: Cytotoxicity against human SKOV3 cells. Type of assay: functional.
In assay [14] the test system is MDA-MB-231. The experiment in a line: Cytotoxicity against human MDA-MB-231 cells. In kind it is functional.
Assay [15] concerns SR. Description: Cytotoxicity against human SR cells. In kind it is functional.
The test system of assay [16] is K562. Description: Decrease in Cyclin A protein levels in human K562 cells at 25 uM. In kind it is functional, cell-based. The gist of the method:
(§2)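 Western blot of treated K-562 cells: lysis in Tris pH 7.5/1% NP-40/EDTA/NaCl with protease inhibitors on ice 30 min, spun 20,000g 30 min 4 °C; 50 µg lysate on 12% SDS-PAGE, PVDF transfer, probed with anti-Cdk1, -Cdk2, -Cyclin A, -Cyclin B1 or -Cdc25C; enhanced chemiluminescence detection.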

For assay [17], the system named is K562. Description: Decrease in Cyclin A protein levels in human K562 cells at 50 uM. In kind it is functional, cell-based. The gist of the method: as §2
In assay [18] the test system is K562. The experiment in a line: Decrease in Cdc25C protein levels in human K562 cells at 25 uM. Type of assay: functional, cell-based. In short, it runs like this: as §2
Assay [19] has as its system K562. Description: Decrease in Cdc25C protein levels in human K562 cells at 50 uM. In kind it is functional, cell-based. The gist of the method:
as §2

Assay [20] concerns K562. The experiment in a line: Effect on Cyclin B protein levels in human K562 cells at 25 uM. In kind it is functional, cell-based. The gist of the method:
as §2

Assay [21] deals with K562. Description: Effect on Cyclin B protein levels in human K562 cells at 50 uM. Type of assay: functional, cell-based. The gist of the method:
as §2

The test system of assay [22] is K562. The experiment in a line: Effect on Cdk1 protein levels in human K562 cells at 25 uM. In kind it is functional, cell-based. The gist of the method: as §2
The subject of assay [23] is K562. The experiment in a line: Effect on Cdk1 protein levels in human K562 cells at 50 uM. In kind it is functional, cell-based. In short, it runs like this:
as §2

Assay [24] has as its system K562. The experiment in a line: Effect on Cdk2 protein levels in human K562 cells at 25 uM. In kind it is functional, cell-based. The gist of the method:
as §2

Assay [25] relates to K562. Description: Effect on Cdk2 protein levels in human K562 cells at 50 uM. Type of assay: functional, cell-based. The gist of the method: as §2

In general, GI50 refers to the concentration at which growth is held to half of that of the control. A higher GI50 goes with less potent growth inhibition. As to `N#Cc1ccc(C#Cc2ccccc2C#CCCCCO)cc1`, the GI50 worked out at 21.5 µM in assay [1]; 21.7 µM in [2]; 16 µM in [3]; 15.6 µM in [4]; 18.3 µM in assay [5]; 19.9 µM in [6]. Moreover, growth in [7] was halved (GI50) at 18.9 µM. In addition, the Activity in assay [8] is recorded as 51.2%; in assay [9] it was 38%; in assay [10] it was 10.8%; in [11] it was 5.65%.

With `OCC#Cc1ccccc1C#Cc1ccccc1`, the GI50 in assay [1] stood at 20.6 µM; in [12], 10.6 µM; in [2] it was 26 µM; in assay [13], 16.6 µM; in assay [3] it was 14.9 µM; in assay [14], 3.26 µM.

Regarding `OCCC#Cc1ccccc1C#Cc1ccccc1`, the GI50 in assay [1] came out at 28.1 µM; in assay [12], 16 µM; in [2], 11 µM; in assay [13], 17.3 µM; in [3] it was 12.5 µM; in assay [14], 3.41 µM.

Consider `CSc1ccccc1C#Cc1ccccc1C#CCCCCO`, for which the GI50 in [1] was found to be 1.5 µM; in assay [2] it was 6.1 µM; in [3], 4.7 µM; in assay [15], 3.5 µM; in assay [4], 3.8 µM; in assay [5] it was 5.8 µM. Also, the GI50 amounted to 14.7 µM in [6] and 3.9 µM in assay [7]. Moreover, the Activity came to 19.8% in assay [8], 24.6% in assay [9], 55.7% in assay [10] and 9.23% in assay [11].

As for `COc1ccccc1C#Cc1ccccc1C#CCCCCO`, the GI50 in assay [1] came to 22.1 µM; in assay [2], 15.5 µM; in [3], 14.3 µM; in assay [15], 1 µM; in assay [4], 19.9 µM; in assay [5], 17.9 µM. For the same molecule, the GI50 in assay [6] turned out to be 19.8 µM; in assay [7] it was 20.2 µM. Further, the Activity in assay [8] is reported as 30.9%; in assay [9] it was 41.5%; in assay [10] it was 27.6%; in assay [11], 8.08%.

Regarding `COc1cccc(C#Cc2ccccc2C#CCCCCO)c1`, the concentration for 50% growth inhibition (GI50) in [1] was 7.9 µM; in assay [2] it was 1.8 µM; in assay [3] it was 4.1 µM; in [15] it was 1.9 µM; in [4], 3.6 µM; in [5], 6.3 µM. Also, the GI50 is 10.7 µM in [6] and 1.9 µM in [7]. Moreover, the Activity was found to be 3.4% in [8], 11.9% in assay [9], 84.6% in assay [10] and 10.81% in [11].

With `OCCCCC#Cc1ccccc1C#Cc1ccccc1C(F)(F)F`, the GI50 in assay [1] is 2.3 µM; in [2], 1.1 µM; in assay [3], 6.1 µM; in assay [15], 0.4 µM; in assay [4], 3.5 µM; in [5] it was 4.9 µM. In addition, the GI50 came to 2.3 µM in assay [6] and 0.8 µM in assay [7]. Also, the Activity in assay [8] is recorded as 2.7%; in assay [9] it was 10.8%; in [10], 86.5%; in [11] it was 10.47%. The outcome in [16], in [17], in [18] and in assay [19] was Active. In addition, the outcome in assay [20], in assay [21], in [22], in assay [23], in assay [24] and in assay [25] was inactive.

Regarding `OCCCCC#Cc1ccccc1C#Cc1ccc(C(F)(F)F)cc1`, the GI50 is 19.1 µM in assay [1]; 18.2 µM in assay [2]; 15.8 µM in assay [3]; 0.6 µM in [15]; 12.5 µM in [4]; 17.1 µM in [5]. Also, the GI50 is 17.8 µM in [6] and 16.3 µM in [7]. The Activity in assay [8] was found to be 36.9%; in [9] it was 38.3%; in [10], 24.8%; in assay [11], 5.36%.

Consider `OCCCCC#Cc1ccccc1C#Cc1cccs1`, for which the GI50 in assay [1] amounted to 19 µM; in assay [2], 20.3 µM; in assay [3], 13 µM; in [15], 1.8 µM; in [4], 13.1 µM; in assay [5], 13.9 µM. Further, the GI50 in assay [6] is 15 µM; in [7] it was 16.6 µM. For the same molecule, the Activity in assay [8] worked out at 22.7%; in [9] it was 47.5%; in assay [10], 29.8%; in [11] it was 5.23%.

On to `OCCCCC#Cc1ccccc1C#Cc1cccc(C(F)(F)F)c1`, for which the GI50 in [1] came to 16.5 µM; in [2], 22.5 µM; in [3], 15.3 µM; in assay [15], 18.3 µM; in [4] it was 16.3 µM; in [5], 17.5 µM. The values for the 50% growth inhibitory concentration (GI50) in assay [6] and in assay [7] were 16.8 µM and 16.9 µM, respectively. Moreover, the Activity in assay [8] was found to be 30.6%; in assay [9], 40%; in assay [10] it was 29.4%; in [11] it was 3.84%.

With `OCCCCC#Cc1ccccc1C#Cc1cccc(O)c1`, the GI50 in assay [1] amounted to 21 µM; in assay [2], 19.2 µM; in assay [3], 17.4 µM; in assay [4], 13.6 µM; in [5], 16.7 µM; in assay [6], 20 µM. The molecule also returned a GI50 in [7] of 16.1 µM. The Activity worked out at 26.7% in [8], 37.1% in assay [9], 36.2% in [10] and 18.25% in assay [11].

Regarding `OCCCCC#Cc1ccccc1C#Cc1ccccc1`, the GI50 in [1] stood at 0.15 µM; in assay [12], 10 µM; in [2], 21.1 µM; in [13] it was 10.7 µM; in assay [3], 5.22 µM; in [14], 4.29 µM.

On to `OCCCCC#Cc1ccccc1C#Cc1ccccn1`, for which the GI50 in [1] was 21.8 µM; in assay [2] it was 29 µM; in assay [3], 9.8 µM; in [15], 25.5 µM; in [4] it was 29.8 µM; in assay [5], 27.7 µM. For the same molecule, the values for the GI50 in [6] and in assay [7] were 26.1 µM and 25.1 µM, respectively. In addition, the Activity was 30.4% in [8], 52.6% in assay [9], 17% in [10] and 4.4% in assay [11].
